Reference: ChEMBL document CHEMBL1126673, “6-[(aminoalkyl)amino]-substituted 7H-benzo[e]perimidin-7-ones as novel antineoplastic agents. Synthesis and biological evaluation” (J Med Chem, 1993)

What was measured:
Equus caballus = species: Equus caballus; assay: (§1) Concentration of substrate at which the amount of total cytochrome c reduction is decreased by 10%; format: functional
In short: (§2)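 NADH dehydrogenase substrate assay: decrease in enzymatic cytochrome c reduction at low NADH. Mixture of […], 0–200 μM compound, 10 μM NADH, 0.125 units/mL NADH dehydrogenase, 50 μg/mL SOD, 0.50 M HEPES pH 7.4. IC10 = substrate concentration reducing total cytochrome c reduction by 10%.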

[1] = NADH oxidation by the compound was determined; format: functional
In short: (§3)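 Enzymatic NADH oxidation stimulated by compound: reaction with 100 μM test compound, 100 μM NADH, NADH dehydrogenase at the stated activity, in 0.05 M HEPES pH 7.4.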

L1210 = assay: Concentration of compound required to inhibit the cellular protein biosynthesis by 50%; format: functional, cell-based; conditions: Mus musculus
In short: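 Murine L1210 leukemia cells grown in RPMI 1640 with 5% fetal calf serum, penicillin/streptomycin, 37 °C, 5% CO2, passaged every 2–3 days. Log-phase cells seeded at final 0.05×10^6 cells/mL and exposed 48 h. Growth inhibition read as cellular protein content; EC50 = concentration giving 50% inhibition. At least four runs, mean ± SEM.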

[2] = (§4) Activity of NADH dehydrogenase was determined; format: functional; in short: as §3
[3] = Ratio of toxic deaths/survivors 7 days after the day 5 injection as a measure of drug toxicity at the dose of 100 (mg/kg); format: organism-based; conditions: in vivo, 168 h
In short: (§5)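 P388 leukemia model in (BALB/c × DBA/2) F1 mice, 10^6 cells ip on day 0. Toxicity was scored as toxic deaths/survivors 7 days after the day-5 injection.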

[4] = Ratio of toxic deaths/survivors 7 days after the day 5 injection as a measure of drug toxicity at the dose of 50 (mg/kg); format: organism-based; conditions: in vivo, 168 h; in short: as §5
P388 [5] = assay: (§6) Ratio of medium survival time of the treated to the control mice at the dose of 100 (mg/kg); format: functional, Mus musculus
P388 [6] = assay: ratio of medium survival time of the treated to the control mice at the dose of 50 (mg/kg); format: functional, Mus musculus
P388 [7] = assay: Ratio of medium survival time of the treated to the control mice at the dose of 50 (mg/kg); format: functional, Mus musculus
[8] = biological target: NADH-ubiquinone oxidoreductase chain 4 (Homo sapiens) (UniProt P03905); assay: as §1; format: functional; in short: as §2
NADH-ubiquinone oxidoreductase chain 4 (Homo sapiens), sequence (P03905 whole entry, looked up): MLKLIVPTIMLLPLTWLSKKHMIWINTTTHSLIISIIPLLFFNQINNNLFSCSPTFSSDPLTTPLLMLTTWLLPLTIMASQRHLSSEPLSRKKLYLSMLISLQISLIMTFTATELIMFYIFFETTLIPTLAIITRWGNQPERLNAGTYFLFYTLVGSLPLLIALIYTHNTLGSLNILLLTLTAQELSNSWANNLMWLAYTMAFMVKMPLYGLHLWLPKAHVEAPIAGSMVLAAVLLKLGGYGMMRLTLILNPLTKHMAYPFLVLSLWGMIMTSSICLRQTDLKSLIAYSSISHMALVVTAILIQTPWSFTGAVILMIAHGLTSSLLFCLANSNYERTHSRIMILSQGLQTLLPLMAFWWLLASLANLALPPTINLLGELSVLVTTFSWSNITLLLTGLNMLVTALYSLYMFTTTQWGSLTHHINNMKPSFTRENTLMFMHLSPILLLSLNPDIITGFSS

[9] = biological target: NADH-ubiquinone oxidoreductase chain 4 (Homo sapiens) (UniProt P03905); assay: as §4; format: functional; in short: as §3
[10] = Ratio of toxic deaths/survivors 7 days after the day 5 injection as a measure of drug toxicity at the dose of 25 (mg/kg); format: organism-based; conditions: in vivo, 168 h; in short: as §5
P388 [11] = assay: ratio of medium survival time of the treated to the control mice at the dose of 25 (mg/kg); format: functional, Mus musculus
[12] = Ratio of toxic deaths/survivors 7 days after the day 5 injection as a measure of drug toxicity at the dose of 3.12 (mg/kg); format: functional; in short: as §5
[13] = Ratio of toxic deaths/survivors 7 days after the day 5 injection as a measure of drug toxicity at the dose of 12.50 (mg/kg); format: functional; in short: as §5
P388 [14] = assay: ratio of medium survival time of the treated to the control mice at the dose of 6.25 (mg/kg); format: functional, Mus musculus
P388 [15] = assay: ratio of medium survival time of the treated to the control mice at the dose of 12.50 (mg/kg); format: functional, Mus musculus
P388 [16] = assay: ratio of medium survival time of the treated to the control mice at the dose of 3.12 (mg/kg); format: functional, Mus musculus
[17] = Ratio of toxic deaths/survivors 7 days after the day 5 injection as a measure of drug toxicity at the dose of 6.25 (mg/kg); format: functional; in short: as §5
[18] = Ratio of toxic deaths/survivors 7 days after the day 5 injection as a measure of drug toxicity; conditions: 168 h; in short: as §5
[19] = Ratio of toxic deaths/survivors 7 days after the day 5 injection as a measure of drug toxicity at the dose of 200 (mg/kg); format: organism-based; conditions: in vivo, 168 h; in short: as §5
Mus musculus [20] = assay: as §6; format: functional
Mus musculus [21] = assay: Ratio of medium survival time of the treated to the control mice at the dose of 200 (mg/kg); format: functional

Activity [9] [units ml-1]	Compound	IC10 (Equus caballus) [nM]	Activity [1] [µM/min]	EC50 (L1210) [nM]	Activity [2] [U/mL]	ToxD/Surv [3]	ToxD/Surv [4]	T/C (P388 [5]) [%]	T/C (P388 [7]) [%]	Oxidation [1] [µM/min]	also measured
	CN(C)CCNc1ccc2ncnc3c2c1C(=O)c1ccccc1-3	> 300000	6.5	203	0.75	6	6	209			T/C (P388 [6]): 155%
	NCCCNc1ccc2ncnc3c2c1C(=O)c1ccccc1-3	> 300000	4.7	546	0.75	4	7	127	127		
	CNCCNc1ccc2ncnc3c2c1C(=O)c1ccccc1-3	> 300000	7.6	268	0.75	6	6	164	146		
0.15	COc1cccc2c1C(=O)c1c(O)c3c(c(O)c1C2=O)C[C@@](O)(C(C)=O)C[C@@H]3O[C@H]1C[C@H](N)[C@H](O)[C@H](C)O1									33	IC10 ([8]; Equus caballus): 2000 nM
	CCN(CC)CCNc1ccc2ncnc3c2c1C(=O)c1ccccc1-3	> 300000	7	460	0.75	7	5	180	140		
0.15	COc1cccc2c1C(=O)c1c(O)c3c(c(O)c1C2=O)C[C@@](O)(C(=O)CO)C[C@@H]3O[C@H]1C[C@H](N)[C@H](O)[C@H](C)O1									30.1	
	NCCNc1ccc2ncnc3c2c1C(=O)c1ccccc1-3	> 300000	4.5	379	0.75		7		150		ToxD/Surv [10]: 7; T/C (P388 [11]): 140%
	O=C1c2ccccc2-c2ncnc3ccc(NCCNCCO)c1c23		7.4	296	0.75			255	173		IC10 ([8]; Equus caballus): > 300000 nM; ToxD/Surv [18]: 7
	Nc1ccc2ncnc3c2c1C(=O)c1ccccc1-3			945		0					ToxD/Surv [19]: 0; T/C (Mus musculus [20]): 100%; T/C (Mus musculus [21]): 100%

Compound	Activity [9] [units ml-1]	IC10 (Equus caballus) [nM]	Activity [1] [µM/min]	EC50 (L1210) [nM]	Activity [2] [U/mL]	ToxD/Surv [3]	ToxD/Surv [4]	T/C (P388 [5]) [%]	T/C (P388 [7]) [%]	Oxidation [1] [µM/min]	also measured
O=C1c2ccccc2C(=O)c2c(NCCNCCO)ccc(NCCNCCO)c21 [AMETANTRONE]	0.75			275						8.8	IC10 [8]: 114000 nM; ToxD/Surv [12]: 6; ToxD/Surv [13]: 6; T/C (P388 [14]): 210%; T/C (P388 [15]): 300%; T/C (P388 [16]): 190%; ToxD/Surv [17]: 6
